Reference: ChEMBL document CHEMBL1154219, “New Ras CAAX mimetics: design, synthesis, antiproliferative activity, and RAS prenylation inhibition” (Bioorg Med Chem Lett, 2009)
Calls of active or inactive are those of the source. The calls are words filed in the database; no cut-off is given here.

What was measured:
[1] = Antiproliferative activity against HSMC after 72 hrs; type: functional; conditions: Homo sapiens
Method in brief: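 Human aortic SMCs seeded at 8 × 10⁴ cells per 35 mm dish in DMEM with 10% FCS. After 24 h, switched to 0.4% FCS for 72 h to arrest growth. Then refed with 10% FCS with or without compound (DMSO, final ≤0.5%) for 72 h at 37 °C. Cells trypsinized and counted by Coulter counter. IC50 obtained by linear regression of log concentration versus logit.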

[2] = species: Homo sapiens; assay: Inhibition of Ras protein protein prenylation in HSMC assessed as unprenylated Ras accumulation at 10 uM after 72 hrs by Western blot analysis
Method in brief: (§1)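 Human aortic SMCs seeded at 4 × 10⁵ cells per 60 mm dish. Growth-arrested in 0.4% FCS for 72 h, then exposed to compound in 10% FCS for 72 h at 37 °C (DMSO ≤0.5%). Cells lysed on ice in Tris pH 7.5/NaCl/NP-40 buffer with protease inhibitors; lysates cleared, protein measured by BCA. SDS-PAGE under reducing conditions, anti-Ras immunoblot, ECL detection. Unprenylated Ras seen as the slower-migrating band.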

[3] = species: Homo sapiens; assay: Inhibition of Ras protein protein prenylation in HSMC assessed as unprenylated Ras accumulation at 50 uM after 72 hrs by Western blot analysis; method in brief: as §1
[4] = species: Homo sapiens; assay: Inhibition of Ras protein protein prenylation in HSMC assessed as unprenylated Ras accumulation at 25 uM after 72 hrs by Western blot analysis; method in brief: as §1
[5] = species: Homo sapiens; assay: Inhibition of Ras protein protein prenylation in HSMC assessed as unprenylated Ras accumulation at 75 uM after 72 hrs by Western blot analysis; method in brief: as §1
[6] = Inhibition of Ras protein protein prenylation in HSMC assessed as unprenylated Ras accumulation after 72 hrs by Western blot analysis; set-up: species or system Homo sapiens; method in brief: as §1

inhibition [3] | Compound | IC50 [1] [µM] | other results
 | COC(=O)[C@H](CCSC)NC(=O)c1ccc(C(=O)NC[C@@H]2COc3ccccc3O2)cc1-c1ccccc1OC | 647 | 
 | COC(=O)[C@H](CCSC)NC(=O)c1ccc(C(=O)NC[C@H]2COc3ccccc3O2)cc1-c1ccccc1OC | 252 | 
 | COC(=O)[C@H](CC(C)C)NC(=O)c1ccc(C(=O)NC[C@H]2COc3ccccc3O2)cc1-c1ccccc1OC | 185 | 
 | COC(=O)[C@H](CC(C)C)NC(=O)c1ccc(C(=O)NC[C@H]2COc3ccccc3O2)cc1-c1ccccc1C | 103 | 
 | COC(=O)[C@H](CC(C)C)NC(=O)c1ccc(C(=O)NC[C@@H]2COc3ccccc3O2)cc1-c1ccccc1C | 88 | 
inactive | COC(=O)[C@H](CC(C)C)NC(=O)c1ccc(OC[C@H]2COc3ccccc3O2)cc1-c1ccccc1C | 3 | inhibition [2]: inactive
 | COC(=O)CNC(=O)c1ccc(C(=O)NC[C@H]2COc3ccccc3O2)cc1-c1ccccc1OC | 122 | 
 | COC(=O)[C@H](CCSC)NC(=O)c1ccc(OC[C@@H]2COc3ccccc3O2)cc1-c1ccccc1OC | 204 | 
inactive | COC(=O)[C@H](CC(C)C)NC(=O)c1ccc(OC[C@H]2COc3ccccc3O2)cc1-c1ccccc1OC | 32 | inhibition [4]: inactive
inactive | COC(=O)[C@H](CC(C)C)NC(=O)c1ccc(OC[C@@H]2COc3ccccc3O2)cc1-c1ccccc1C | 5.2 | inhibition [4]: inactive
inactive | COC(=O)CNC(=O)c1ccc(OC[C@H]2COc3ccccc3O2)cc1-c1ccccc1OC | 71 | inhibition [5]: inactive
 | COC(=O)[C@H](CCSC)NC(=O)c1ccc(C(=O)NC[C@H]2COc3ccccc3O2)cc1-c1ccccc1C | 87 | 
inactive | COC(=O)CNC(=O)c1ccc(OC[C@@H]2COc3ccccc3O2)cc1-c1ccccc1OC | 35 | inhibition [5]: inactive
inactive | COC(=O)CNC(=O)c1ccc(OC[C@@H]2COc3ccccc3O2)cc1-c1ccccc1C | 0.7 | inhibition [4]: inactive
inactive | COC(=O)[C@H](CC(C)C)NC(=O)c1ccc(OC[C@@H]2COc3ccccc3O2)cc1-c1ccccc1OC | 17 | inhibition [2]: inactive
 | COC(=O)CNC(=O)c1ccc(C(=O)NC[C@H]2COc3ccccc3O2)cc1-c1ccccc1C | 113 | 
 | COC(=O)[C@H](CC(C)C)NC(=O)c1ccc(C(=O)NC[C@@H]2COc3ccccc3O2)cc1-c1ccccc1OC | 469 | 
 | COC(=O)[C@H](CCSC)NC(=O)c1ccc(OC[C@@H]2COc3ccccc3O2)cc1-c1ccccc1C | 193 | 
 | COC(=O)[C@H](CCSC)NC(=O)c1ccc(OC[C@H]2COc3ccccc3O2)cc1-c1ccccc1OC | 230 | 
 | COC(=O)[C@H](CCSC)NC(=O)c1ccc(C(=O)NC[C@@H]2COc3ccccc3O2)cc1-c1ccccc1C | 533 | 
 | COC(=O)[C@H](CCSC)NC(=O)c1ccc(OC[C@H]2COc3ccccc3O2)cc1-c1ccccc1C | 6.6 | IC50 [6]: 2.8 µM
 | COC(=O)CNC(=O)c1ccc(C(=O)NC[C@@H]2COc3ccccc3O2)cc1-c1ccccc1C | 89 | 
 | COC(=O)CNC(=O)c1ccc(C(=O)NC[C@@H]2COc3ccccc3O2)cc1-c1ccccc1OC | 76 | 
35% | COC(=O)CNC(=O)c1ccc(OC[C@H]2COc3ccccc3O2)cc1-c1ccccc1C | 27 | 
